Assay outcomes deposited in PubChem by Johns Hopkins Ion Channel Center.
Only some compounds are listed: those with a hit (about 3.5% of all), similar ones and a draw of the others.
MrgX1 antag: antagonists of human MrgX1 receptor | B-score at 10 µM | MRGX1-HEK293 calcium flux, Fluo-4, BAM8-22 antagonism; stronger effect = lower value | Q96LB2 | 1.3% of 310,000 active;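 active = calcium-response B-score plate-corrected more than 3 library SD below zero, starting fluorescence within 5 deviations, no agonist response on first addition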;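 note: peak minus trough fluorescence over baseline after final BAM8-22 challenge near maximal dose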
Target sequence (Q96LB2 whole entry, looked up): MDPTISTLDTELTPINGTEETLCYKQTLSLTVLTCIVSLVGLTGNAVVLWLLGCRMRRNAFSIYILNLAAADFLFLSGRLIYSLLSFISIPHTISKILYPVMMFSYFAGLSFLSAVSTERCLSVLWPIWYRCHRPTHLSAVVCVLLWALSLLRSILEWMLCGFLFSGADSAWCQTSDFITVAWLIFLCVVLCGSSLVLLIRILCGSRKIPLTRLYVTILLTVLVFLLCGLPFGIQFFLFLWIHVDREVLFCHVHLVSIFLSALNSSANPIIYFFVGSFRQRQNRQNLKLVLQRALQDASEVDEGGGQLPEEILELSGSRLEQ
MrgX1 PAM: human MrgX1 positive allosteric modulation, primary screen. Q96LB2. MrgX1-HEK293, Fluo-4 calcium flux, FDSS; stronger effect = higher value. B-score at 10 µM. 0.63% of 310,000 active. AID 588675;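 active = plate-corrected calcium response at least 3 library SD above typical, normal starting fluorescence, not activating the receptor alone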;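 note: compound read alongside a low EC10 to EC30 dose of BAM8-22 agonist; peak minus trough fluorescence over baseline measured at the second addition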
RGS4 pot: potentiators or activators of RGS4 | HEK293 M3R/inducible RGS4, carbachol calcium flux Fluo4; stronger effect = lower value | B-score at 10 µM | 0.92% of 310,000 active | AID 463111;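 active = B-score of the integrated calcium signal more than 4 SD below the library mean, with starting fluorescence not abnormally high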;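 note: negative B-score means reduced calcium response which marks RGS4 activation or potentiation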
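test system = HEK293 cells with stable M3R and inducible RGS4 | schedule = recording 10 s baseline at 1 Hz, 100 s post-agonist | technique = Fluo4-AM (2 µM) calcium-flux fluorescence, kinetic read | measure = Agonist-evoked peak-minus-minimum fluorescence over baseline, integrated ratio, B score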
RGS4 block: inhibitors of human RGS4; HEK293 M3R/RGS4 inducible, Fluo-4 calcium flux; stronger effect = higher value; triggered by carbachol at its EC20; B-score at 10 µM; 0.45% of 310,000 active;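 active = B-score, a plate-corrected calcium signal, over three deviations above library mean, with baseline fluorescence within five deviations of library mean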;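 note: RGS4 expression induced by doxycycline in cells with stable M3 receptor; B-score is computed from the integrated fluorescence ratio over baseline after carbachol; higher B-score means a larger calcium signal and so more RGS4 inhibition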
Target sequence (P49798 whole entry, looked up): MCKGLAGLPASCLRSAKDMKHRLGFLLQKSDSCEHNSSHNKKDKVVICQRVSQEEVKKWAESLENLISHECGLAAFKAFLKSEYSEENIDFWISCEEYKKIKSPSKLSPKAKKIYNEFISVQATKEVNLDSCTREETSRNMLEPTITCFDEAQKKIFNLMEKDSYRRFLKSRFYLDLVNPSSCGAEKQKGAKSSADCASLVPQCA
MrgX1 agonist: human MrgX1 receptor agonism, primary screen | MrgX1-HEK293 cells, Fluo-4 calcium fluorescence, agonist mode; stronger effect = higher value | B-score at 10 µM | 0.44% of 310,000 active | AID 588627;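 active = calcium response B-score plate-corrected fluorescence ratio at least 3 library SD, with starting fluorescence B-score inside 5 SD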
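Material: HEK293 cells stably expressing human MrgX1 receptor | Quantity: 15,000 cells per well | Times: Cells plated overnight, dye loaded 0.5 h 37 °C, 0.5 h room temperature | Measured by: Kinetic Fluo-4 NW fluorescence of intracellular calcium | Control set: Positive and negative controls per plate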
RGS4 act valid: confirmation of RGS4 activators; shares compounds with RGS4 pot; HEK293 M3R/RGS4 inducible, carbachol calcium flux Fluo4; inhibition, % at 10 µM; 89% of 1,100 active; AID 602282;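 active = inhibition above 3 SD of the buffer control wells, cut at about 41% in these data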;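 note: signal is the integrated peak-minus-minimum Fluo4 fluorescence over baseline ratio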
RGS4 act ctr: RGS4 activator counter-screen hit in non-induced cells; shares compounds with RGS4 pot; HEK293 M3R non-induced RGS4, Fluo4 calcium flux; after carbachol challenge at its EC90; inhibition, % at 10 µM; 82% of 1,100 active; AID 602283;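 active = inhibition exceeding 3 SD of buffer-only control wells, cut at about 26% in these data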;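 note: percent drop in integrated peak-minus-baseline over baseline Fluo4 ratio after carbachol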
* = called active by the depositor.

For CC(C)(C)NCC(O)(c1ccc(Cl)cc1)c1ccc(Cl)cc1 the results were MrgX1 antag inactive, MrgX1 PAM inactive, RGS4 pot inactive, RGS4 block inactive and MrgX1 agonist inactive.
COc1ccc(-n2c(COc3ccc(Cl)cc3)nnc2SCc2ccc(C#N)cc2)cc1 was read as MrgX1 antag inactive, MrgX1 PAM inactive, RGS4 pot inactive, RGS4 block inactive and MrgX1 agonist inactive.
`COc1ccc(/C=N/Nc2cc(C)nc3ccc(Br)cc23)cc1` gave MrgX1 antag inactive, MrgX1 PAM inactive, RGS4 pot inactive, RGS4 block inactive and MrgX1 agonist inactive.
OCC1(CCOc2ccccc2)CCN(CC2=Cc3cc(Cl)ccc3OC2)CC1 was read as MrgX1 antag inactive, MrgX1 PAM inactive, RGS4 pot -8.7*, RGS4 block inactive, MrgX1 agonist inactive, RGS4 act valid 87* and RGS4 act ctr 56*.
Cc1cccc(N2CCN(C(=O)c3ccc4c(c3)CCN4S(C)(=O)=O)CC2)c1C was read as MrgX1 antag inactive, MrgX1 PAM inactive, RGS4 pot inactive, RGS4 block inactive and MrgX1 agonist inactive.
`CN1CCN(c2ncccc2S(=O)(=O)N2CCCCC2)CC1` gave MrgX1 antag inactive, MrgX1 PAM inactive, RGS4 pot -12*, RGS4 block inactive, MrgX1 agonist inactive, RGS4 act valid 90* and RGS4 act ctr 73*.
O=S1(=O)CCOC[C@H](Cc2ccccc2)N1Cc1ccc(Cl)cc1 was read as MrgX1 antag inactive, MrgX1 PAM inactive, RGS4 pot inactive, RGS4 block inactive and MrgX1 agonist inactive.
CCCCn1c2ccc(F)cc2c2nnc(NN)nc21 was read as MrgX1 antag inactive, MrgX1 PAM inactive, RGS4 pot inactive, RGS4 block inactive and MrgX1 agonist inactive.
Screening CC(=O)Nc1c2c3c(cccc3n(C)c1=O)C(=O)c1ccccc1-2 returned MrgX1 antag inactive, MrgX1 PAM inactive, RGS4 pot -8.6*, RGS4 block inactive, MrgX1 agonist inactive, RGS4 act valid 53* and RGS4 act ctr 0.
`CCOC(=O)C1=C(C)N=C2SC(C)C(=O)N2C1c1cccc(F)c1` (configuration not stated) gave MrgX1 antag inactive, MrgX1 PAM inactive, RGS4 pot -8.1*, RGS4 block inactive, MrgX1 agonist inactive, RGS4 act valid 0 and RGS4 act ctr 0.
For O=C(Oc1ccc(OC(=O)N2CCCCC2)cc1)c1ccccc1 the results were MrgX1 antag inactive, MrgX1 PAM inactive, RGS4 pot -10*, RGS4 block inactive, MrgX1 agonist inactive, RGS4 act valid 62* and RGS4 act ctr 84*.
For COc1cc2nc(Nc3ccc(C)c(C)c3)nc(N)c2cc1OC the results were MrgX1 antag inactive, MrgX1 PAM inactive, RGS4 pot -10*, RGS4 block inactive, MrgX1 agonist inactive, RGS4 act valid 61* and RGS4 act ctr 0.
`O=C(c1ccco1)N1CCN(c2nc(C3CC3)nc3sc4c(c23)CCCC4)CC1` gave MrgX1 antag inactive, MrgX1 PAM inactive, RGS4 pot -8.5*, RGS4 block inactive, MrgX1 agonist inactive, RGS4 act valid 87* and RGS4 act ctr 45*.
Screening COc1ccc(S(=O)(=O)N2CCCCC2)cc1NC(=O)C1COc2ccccc2O1 (configuration not stated) returned MrgX1 antag inactive, MrgX1 PAM inactive, RGS4 pot -13*, RGS4 block inactive, MrgX1 agonist inactive, RGS4 act valid 74* and RGS4 act ctr 84*.
`O=C(NCC(=O)N1CCN(C(c2ccccc2)c2ccccc2)CC1)c1ccccc1F` gave MrgX1 antag inactive, MrgX1 PAM inactive, RGS4 pot inactive, RGS4 block inactive and MrgX1 agonist inactive.
`Cc1sc2nc(-c3cccs3)oc(=O)c2c1C` gave MrgX1 antag inactive, MrgX1 PAM inactive, RGS4 pot inactive, RGS4 block inactive and MrgX1 agonist inactive.
`Cc1ccccc1Nc1cc2ccccc2c(=O)[nH]1` gave MrgX1 antag inactive, MrgX1 PAM inactive, RGS4 pot inactive, RGS4 block inactive and MrgX1 agonist inactive.
`Cc1ccc(SCC(=O)N(C)CC(=O)Nc2cccc(F)c2)c(C)c1` gave MrgX1 antag inactive, MrgX1 PAM inactive, RGS4 pot inactive, RGS4 block inactive and MrgX1 agonist inactive.
Cc1ccc(C(=O)NC(=S)Nc2ccc(CN3CCCCC3)cc2)c(C)c1 was read as MrgX1 antag inactive, MrgX1 PAM inactive, RGS4 pot -7.6*, RGS4 block inactive, MrgX1 agonist inactive, RGS4 act valid 82* and RGS4 act ctr 84*.
`Cc1ccc(CCC(=O)NCc2ccccc2)o1` gave MrgX1 antag inactive, MrgX1 PAM inactive, RGS4 pot -7.8*, RGS4 block inactive, MrgX1 agonist inactive, RGS4 act valid 0 and RGS4 act ctr 0.
CCn1ncc(CN2CCCC(C(=O)c3cccc(OC(C)C)c3)C2)c1C (configuration not stated) was read as MrgX1 antag inactive, MrgX1 PAM inactive, RGS4 pot -10*, RGS4 block inactive, MrgX1 agonist inactive, RGS4 act valid 84* and RGS4 act ctr 38*.
Screening CNc1ccc(C(O)(C(F)(F)F)C(F)(F)F)cc1C(O)(C(F)(F)F)C(F)(F)F returned MrgX1 antag inactive, MrgX1 PAM inactive, RGS4 pot -8.2*, RGS4 block inactive, MrgX1 agonist inactive, RGS4 act valid 90* and RGS4 act ctr 69*.
`O=S(=O)(NCc1csc(-c2cccs2)n1)c1cccs1` gave MrgX1 antag inactive, MrgX1 PAM inactive, RGS4 pot -8*, RGS4 block inactive, MrgX1 agonist inactive, RGS4 act valid 0 and RGS4 act ctr 0.
Screening CC1CCCCC1NC(=O)CNC(=O)c1ccco1 (configuration not stated) returned MrgX1 antag inactive, MrgX1 PAM inactive, RGS4 pot inactive, RGS4 block inactive and MrgX1 agonist inactive.
For NNC(=O)[C@H](Cc1ccccc1)NC(=O)Nc1ccc2c(c1)OCCO2 the results were MrgX1 antag inactive, MrgX1 PAM inactive, RGS4 pot inactive, RGS4 block inactive and MrgX1 agonist inactive.
